In ChEMBL document CHEMBL2407075, “Sulphonamido-quinoxalines: search for anticancer agent” (Eur J Med Chem, 2013):

Assays:
Format in all cases: functional
UACC-257 = assay: Growth inhibition of human UACC257 cells assessed as cell growth at 10^-4 M after 48 hrs by sulforhodamine B assay; conditions: UACC-257, 48 h, read-out: Activity
SK-MEL-5 = assay: Growth inhibition of human SK-MEL-5 cells assessed as cell growth at 10^-4 M after 48 hrs by sulforhodamine B assay; conditions: SK-MEL-5, 48 h, read-out: Activity
M14 = assay: Growth inhibition of human M14 cells assessed as cell growth at 10^-4 M after 48 hrs by sulforhodamine B assay; conditions: M14, 48 h, read-out: Activity
MDA-MB-435 = assay: Growth inhibition of human MDA-MB-435 cells assessed as cell growth at 10^-4 M after 48 hrs by sulforhodamine B assay; conditions: MDA-MB-435, 48 h, read-out: Activity
SW-620 [1] = assay: Growth inhibition of human SW620 cells assessed as cell growth at 10^-4 M after 48 hrs by sulforhodamine B assay; conditions: SW-620, 48 h, read-out: Activity
HCT-15 = assay: Growth inhibition of human HCT15 cells assessed as cell growth at 10^-4 M after 48 hrs by sulforhodamine B assay; conditions: HCT-15, 48 h, read-out: Activity
How it was run: (§1)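 Five-dose screen at NCI. Cells in RPMI 1640 with 5% FBS and 2 mM L-glutamine, seeded at 5000–40,000 cells/well and grown 24 h at 37 °C, 5% CO2 before dosing, with time-zero plates TCA-fixed. Drug diluted from DMSO stock to 0.01, 0.1, 1, 10 and 100 µM final, 48 h. Cells fixed with cold TCA (10% final), stained with 0.4% SRB and read at 515 nm. Percent growth from Tz, control and test absorbances; GI50, TGI and LC50 from dose-response curves.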

BT-549 = assay: Growth inhibition of human BT549 cells assessed as cell growth at 10^-5 M after 48 hrs by sulforhodamine B assay; conditions: BT-549, 48 h, read-out: Activity
How it was run: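 Five-dose NCI-60 run (0.01, 0.1, 1, 10 and 100 µM, as 10-fold dilutions from a DMSO stock made at 400× the top final level). Cells were grown in RPMI 1640 with 5% FBS and 2 mM glutamine and plated for 24 h. They were then exposed for 48 h at 37 °C and 5% CO2. TCA fixation was followed by SRB staining with A515 read-out. Percent growth was taken relative to time-zero and control plates.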

[2] = Growth inhibition of human NCI-ADR-RES cells assessed as cell growth at 10^-5 M after 48 hrs by sulforhodamine B assay; conditions: read-out: Activity
IGROV-1 = assay: Growth inhibition of human IGROV1 cells assessed as cell growth at 10^-5 M after 48 hrs by sulforhodamine B assay; conditions: IGROV-1, 48 h, read-out: Activity; how it was run: as §1
HT-29 = assay: Growth inhibition of human HT-29 cells assessed as cell growth at 10^-5 M after 48 hrs by sulforhodamine B assay; conditions: HT-29, 48 h, read-out: Activity; how it was run: as §1
NCI-H460 = assay: Growth inhibition of human NCI-H460 cells assessed as cell growth at 10^-5 M after 48 hrs by sulforhodamine B assay; conditions: NCI-H460, 48 h, read-out: Activity
NCI-H23 [3] = assay: Growth inhibition of human NCI-H23 cells assessed as cell growth at 10^-5 M after 48 hrs by sulforhodamine B assay; conditions: NCI-H23, 48 h, read-out: Activity
SK-MEL-28 = assay: Growth inhibition of human SK-MEL-28 cells assessed as cell growth at 10^-6 M after 48 hrs by sulforhodamine B assay; conditions: SK-MEL-28, 48 h, read-out: Activity
LOX IMVI = assay: Growth inhibition of human LOXIMVI cells assessed as cell growth at 10^-6 M after 48 hrs by sulforhodamine B assay; conditions: read-out: Activity
SW-620 [4] = assay: Growth inhibition of human SW620 cells assessed as cell growth at 10^-6 M after 48 hrs by sulforhodamine B assay; conditions: SW-620, 48 h, read-out: Activity
NCI-H522 [5] = assay: Growth inhibition of human NCI-H522 cells assessed as cell growth at 10^-6 M after 48 hrs by sulforhodamine B assay; conditions: NCI-H522, 48 h, read-out: Activity
NCI-H322M [6] = assay: Growth inhibition of human NCI-H322M cells assessed as cell growth at 10^-6 M after 48 hrs by sulforhodamine B assay; conditions: read-out: Activity
MCF7 = assay: Growth inhibition of human MCF7 cells assessed as cell growth at 10^-7 M after 48 hrs by sulforhodamine B assay; conditions: MCF7, 48 h, read-out: Activity
OVCAR-4 = assay: Growth inhibition of human OVCAR4 cells assessed as cell growth at 10^-7 M after 48 hrs by sulforhodamine B assay; conditions: OVCAR-4, 48 h, read-out: Activity
OVCAR-3 = assay: Growth inhibition of human OVCAR3 cells assessed as cell growth at 10^-7 M after 48 hrs by sulforhodamine B assay; conditions: OVCAR-3, 48 h, read-out: Activity
SNB-19 = assay: Growth inhibition of human SNB19 cells assessed as cell growth at 10^-7 M after 48 hrs by sulforhodamine B assay; conditions: SNB-19, 48 h, read-out: Activity
SK-MEL-2 = assay: Growth inhibition of human SK-MEL-2 cells assessed as cell growth at 10^-8 M after 48 hrs by sulforhodamine B assay; conditions: SK-MEL-2, 48 h, read-out: Activity
U-251 = assay: Growth inhibition of human U251 cells assessed as cell growth at 10^-8 M after 48 hrs by sulforhodamine B assay; conditions: U-251, 48 h, read-out: Activity
[7] = Growth inhibition of human NCI-ADR-RES cells after 48 hrs by sulforhodamine B assay; conditions: for CC50: read-out: LC50 (the source's name)
How it was run: (§2)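 Adherent cells in RPMI 1640 with 5% FBS and 2 mM L-glutamine were plated at 5000–40,000 cells/well and grown 24 h. Five concentrations (0.01–100 µM, DMSO stock) were added for 48 h at 37 °C. Cells were fixed with cold TCA (10% final) and stained with SRB, read at 515 nm. GI50 came from log concentration–growth curves against time-zero and control plates.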

NCI-H522 [8] = assay: Growth inhibition of human NCI-H522 cells after 48 hrs by sulforhodamine B assay; conditions: NCI-H522, 48 h; for CC50: read-out: LC50 (the source's name); how it was run: as §2
NCI-H322M [9] = assay: Growth inhibition of human NCI-H322M cells after 48 hrs by sulforhodamine B assay; conditions: for CC50: read-out: LC50 (the source's name); how it was run: as §2
NCI-H23 [10] = assay: Growth inhibition of human NCI-H23 cells after 48 hrs by sulforhodamine B assay; conditions: NCI-H23, 48 h; for CC50: read-out: LC50 (the source's name)
How it was run: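 Five-dose NCI 60 screen at 0.01, 0.1, 1, 10 and 100 µM, 48 h exposure after 24 h preincubation, in RPMI 1640 with 5% FBS and 2 mM glutamine. Fixed with TCA (10% final for adherent cells, 16% for suspension cells), stained with SRB, A515 read. Percent growth uses time-zero (Tz), control and treated plates. GI50, TGI and LC50 are read from the dose-response curves.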

Row | Compound | growth at 100 µM (UACC-257) [%] | growth at 100 µM (SK-MEL-5) [%] | growth at 100 µM (M14) [%] | growth at 100 µM (MDA-MB-435) [%] | growth at 100 µM (SW-620 [1]) [%] | growth at 100 µM (HCT-15) [%] | growth at 10 µM (BT-549) [%] | growth at 10 µM [2] [%] | growth at 10 µM (IGROV-1) [%] | growth at 10 µM (HT-29) [%] | growth at 10 µM (NCI-H460) [%] | growth at 10 µM (NCI-H23 [3]) [%] | growth at 1 µM (SK-MEL-28) [%] | growth at 1 µM (LOX IMVI) [%] | growth at 1 µM (SW-620 [4]) [%] | growth at 1 µM (NCI-H522 [5]) [%] | growth at 1 µM (NCI-H322M [6]) [%] | growth at 0.1 µM (MCF7) [%] | growth at 0.1 µM (OVCAR-4) [%] | growth at 0.1 µM (OVCAR-3) [%] | also measured
1 | O=S(=O)(Nc1ccc(Cl)cc1)c1ccc2nc(-c3ccccc3)c(-c3ccccc3)nc2c1 | 67 | 52 | 77 | 76 | 70 | 68 | -20 | 14 | 24 | -55 | -18 | 4 | 91 | 89 | 88 | 88 | 98 | 95 | 90 | 97 | growth at 0.1 µM (SNB-19): 96%; growth at 0.01 µM (SK-MEL-2): 93%; growth at 0.01 µM (U-251): 97%; TGI [7]: > 100 µM; CC50 [7]: > 100 µM; CC50 (NCI-H522 [8]): > 100 µM; TGI (NCI-H322M [9]): > 100 µM; CC50 (NCI-H322M [9]): > 100 µM; TGI (NCI-H23 [10]): > 100 µM; CC50 (NCI-H23 [10]): > 100 µM
2 | O=S(=O)(Nc1ccccn1)c1ccc2nc(-c3ccccc3)c(-c3ccccc3)nc2c1 | 53 | 41 | 69 | 76 | 59 | 63 | -34 | -1 | 30 | -37 | 1 | 4 | 96 | 88 | 87 | 74 | 108 | 96 | 102 | 92 | growth at 0.1 µM (SNB-19): 93%; growth at 0.01 µM (SK-MEL-2): 99%; growth at 0.01 µM (U-251): 99%; CC50 [7]: > 100 µM; GI50 (NCI-H522 [8]): 1.6 µM; CC50 (NCI-H522 [8]): > 100 µM; TGI (NCI-H322M [9]): > 100 µM; CC50 (NCI-H322M [9]): > 100 µM; GI50 (NCI-H23 [10]): 2.45 µM; TGI (NCI-H23 [10]): > 100 µM; CC50 (NCI-H23 [10]): > 100 µM
